This is a sample that favours compounds with a hit; in the whole collection about 3.7% have one here.
NS3 helicase inh: inhibitors of HCV NS3 helicase, primary screen, biochemical, Cy5 molecular beacon fluorescence; NS3 helicase DNA unwinding; Hepatitis C virus NS3 helicase; 290,000 compounds, 0.56% hits; inhibition, % at 10.9 µM;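 active = inhibition above the mean of all tested compounds plus 3 SD, set per campaign, cut at about 35% in these data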;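 also: 0% = DMSO wells and 100% = thioflavine S control wells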
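Control set: DMSO versus 110 µM thioflavine S; Material: NS3 helicase fragment of HCV; Measured by: Cy5 fluorescence at 0 and 60 min, beacon hairpin quenching; Read-out basis: percent inhibition from t60/t0 fluorescence ratio; Times: reaction time 60 min, 25 °C; Repeats: single replicate; Compound dosing: single dose, 10.9 µM nominal final, DMSO 0.8% final.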
TAAR1 antag: human TAAR1 antagonists, primary screen, Fluo-8 calcium fluorescence, CHO RD-HGA16 cells. Trace amine-associated receptor 1 (Homo sapiens), Q96RJ0. antagonist. inhibition, % at 3 µM. 360,000 compounds, 1.5% hits. AID 624466, 2012;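 active = inhibition above a per-plate cutoff, the mean inhibition of test compounds on that plate plus 3 SD, cut at about 49% in these data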;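 also: 0% = DMSO plus EC80 beta-PEA response and 100% = DMSO alone without agonist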
Target sequence (Q96RJ0 whole entry, looked up): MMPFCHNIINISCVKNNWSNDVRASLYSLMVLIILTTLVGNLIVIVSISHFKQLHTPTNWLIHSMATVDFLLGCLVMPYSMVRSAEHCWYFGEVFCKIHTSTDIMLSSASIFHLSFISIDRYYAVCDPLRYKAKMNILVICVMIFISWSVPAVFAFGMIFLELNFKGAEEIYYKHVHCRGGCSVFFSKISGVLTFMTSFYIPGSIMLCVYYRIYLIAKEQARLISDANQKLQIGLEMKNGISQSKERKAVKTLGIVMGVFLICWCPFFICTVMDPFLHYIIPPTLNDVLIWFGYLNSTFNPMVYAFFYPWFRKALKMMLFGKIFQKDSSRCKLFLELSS
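Test system: hTAAR1-expressing CHO RD-HGA16 cells, Gα16-coupled; Probe or stimulus: EC80 β-phenethylamine stimulus; Compound dosing: single nominal final test compound concentration of 3 µM; Timing: 140 s kinetic read after compound, 140 s after agonist; Signal: Fluo-8 calcium-sensitive fluorescence; Measure: % inhibition of agonist calcium response; Controls: DMSO and EC80 PEA controls.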
TAAR1 agonist: human TAAR1 agonists, primary screen, Fluo-8 calcium fluorescence, CHO RD-HGA16 cells; activation, % at 3 µM; 360,000 compounds, 0.99% hits; Trace amine-associated receptor 1 (Homo sapiens), Q96RJ0; vehicle wells 0%, saturating PEA agonist 100%; AID 624467, 2012;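 active = activation above the mean activation of all test compounds in the run plus 3 SD, cut at about 38% in these data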
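test system = CHO RD-HGA16 cells carrying human TAAR1 plus Gα16 | schedule = 17-24 h seeding, 75 min 37 °C dye, 30 min RT | compound dosing = 3 µM single concentration | control set = DMSO and PEA EC100 | replicates = n 1 | signal = Fluo-8 fluorescence, 5 s baseline then 140 s kinetic read | measure = percent activation vs PEA EC100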
rCAG RNA binder: binders of r(CAG) RNA repeats, primary screen, biochemical, fluorescence | r(CAG) RNA repeat, TO-PRO-1 dye displacement fluorescence | inhibition, % at 3 µM | 370,000 compounds, 1.3% hits | AID 651821, 2012;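 active = inhibition above the plate cutoff, the mean of all test compounds on that plate plus 3 SD, cut at about 35% in these data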;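 also: 0% = DMSO alone and 100% = 100 µM mitoxantrone as full dye displacement; higher means more dye released from RNA so lower well fluorescence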
core dimer inh: inhibitors of HCV core protein dimerization, primary screen, biochemical, TR-FRET, high-throughput; 300,000 compounds, 0.33% hits; inhibition, % at 5 µM; TR-FRET GST/Flag-core106 dimerization, 1536-well;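 active = inhibition above the mean of all tested compounds plus 3 SD, set per screening campaign, cut at about 45% in these data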
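System: GST/Flag-tagged HCV core106 proteins. Incubation: compound-protein-antibody incubation 4 h at 22.5 °C. Technique: HTRF with 340 nm excitation, 617/671 nm emission. Medium: KF-containing HEPES buffer, pH 7.45, DTT, CHAPS, BSA. Read-out: inhibition (%) from 671 over 617 nm ratio. Also added: Eu(K)-anti-GST 90 ng/mL plus XL665-anti-Flag 1 µg/mL.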
rCAG binder conf: small molecules binding CAG repeat RNA – biochemical, fluorescence, confirmation | inhibition, % at 3 µM | AID 652065, 2013 | 4,300 compounds, 70% hits | r(CAG) RNA repeat, TO-PRO-1 dye displacement fluorescence | shares compounds with rCAG RNA binder;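 active = inhibition above a per-plate cutoff, the mean inhibition of sample wells plus 3 SD, cut at about 35% in these data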;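 also: loss of TO-PRO-1 fluorescence as compound displaces dye from 1x1 AA loop RNA; 0% = DMSO only wells and 100% = 100 µM mitoxantrone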
DNA CAG counter: displacement of TO-PRO-1 from CAG DNA duplex, counter-screen for rCAG RNA repeat binder project, biochemical, fluorescence, TO-PRO-1 dye, d(CAG) DNA oligo; shares compounds with rCAG RNA binder; d(CAG) DNA oligo TO-PRO-1 dye displacement; inhibition, % at 3 µM; 4,300 compounds, 94% hits;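 active = inhibition above its plate's cutoff, the mean test-well inhibition plus 3 SD, cut at about 4.8% in these data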;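 also: 0% = DNA dye mix with DMSO and 100% = 100 µM mitoxantrone; hits displace the dye from DNA and so lower well fluorescence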
The depositor's hits bear a star; nt = no result shown.

SMILES	NS3 helicase inh	TAAR1 antag	TAAR1 agonist	rCAG RNA binder	core dimer inh	rCAG binder conf	DNA CAG counter
Cc1nc(C)c(-c2csc(Nc3ccc(S(N)(=O)=O)cc3)n2)s1	15.1	8.0	3.2	5.4	nt	nt	nt
CC(C)C(N)c1csc(NC(=O)Nc2cccc(Cl)c2)n1 (stereo not drawn)	nt	12.5	15.7	43.8*	nt	51.0*	8.4*
CC(C)c1cc(C(C)C)c(S(=O)(=O)N2CCCC(C(=O)N3CCN(Cc4ccccc4)CC3)C2)c(C(C)C)c1 (stereo not drawn)	nt	nt	nt	7.2	nt	nt	nt
O=C(CSc1nnc(COc2ccc(Cl)cc2)n1Cc1ccco1)Nc1ccc(OCc2ccccc2)cc1	nt	nt	nt	21.2	nt	nt	nt
Cc1ccc(OCC(=O)Nc2ccc(N3CCN(C(=O)c4ccco4)CC3)cc2)cc1C	-7.9	39.5	9.4	-5.4	1.2	nt	nt
COC(=O)[C@H](C(C)C)N(Cc1cn(Cc2ccc(C)cc2)nn1)S(=O)(=O)c1ccccc1Br	nt	nt	nt	-0.9	nt	nt	nt
C/C(=N\NC(=O)c1ccc(Cl)c(S(=O)(=O)Nc2ccccc2Cl)c1)c1ccncc1	7.1	17.9	-3.6	50.9*	10.6	40.5*	10.8*
Clc1ccc([C@H]2OC[C@@]3(CNCc4ccccn4)CS[C@H](c4ccc(Cl)cc4)N23)cc1	nt	nt	nt	1.9	nt	nt	nt
CCN(C[C@@H]1[C@@H](c2ccccc2)[C@H](CO)N1S(C)(=O)=O)C(=O)C1CCC1	nt	nt	nt	-0.2	nt	nt	nt
COCc1cc(=O)n2[nH]c(-c3ccsc3-n3c(C)ccc3C)cc2n1	18.7	-9.6	0.9	40.5*	10.1	39.4*	17.4*
CN(C)c1cccc(/C=C2\CC3(OC(=O)c4ccccc4)CCCN2C3)c1 (stereo not drawn)	nt	nt	nt	4.7	nt	nt	nt
Cc1c(NC(=O)c2cc(-c3cccs3)nc3ccccc23)c(=O)n(-c2ccccc2)n1C	7.8	46.3	20.2	2.5	5.4	nt	nt
CN1CCN(C(=O)c2cn(-c3ccccc3)nc2-c2cccs2)CC1	1.8	15.0	4.6	-6.3	-8.9	nt	nt
CCOc1cc(/C=C2/SC(=O)N(CC(=O)N3CCc4ccccc4C3)C2=O)ccc1OCC(=O)O	-4.6	7.7	5.5	56.7*	18.7	60.3*	20.7*
COc1cc([N+](=O)[O-])c2ncsc2c1	-7.7	-9.4	0.6	3.9	6.3	nt	nt
Cc1ccc(NC(=O)CC2S/C(=N/N=C/c3c[nH]c4ccccc34)NC2=O)cc1 (stereo not drawn)	-5.1	22.9	-0.5	47.4*	-7.0	64.2*	23.4*
COc1ccc(S(=O)(=O)NC(=O)C2(C)CCN2C(=O)C2(c3ccc(Cl)cc3)CCC2)cc1 (stereo not drawn)	nt	0.6	0.2	45.8*	nt	35.0*	6.4*
CCc1ccc(-c2n[nH]nc2C2=CC(=O)C[C@H](c3ccc(F)cc3)C2)cc1	nt	6.0	-0.9	36.8*	nt	42.1*	10.7*
Cc1ccccc1S(=O)(=O)N1C(c2ccc(Cl)c(Cl)c2)CC=C(C(=O)O)C1c1cccc(Br)c1 (stereo not drawn)	nt	21.0	-1.5	85.6*	nt	85.4*	57.4*
CC(Nc1nc(=S)nc(Nc2ccc(F)cc2)[nH]1)c1ccccc1 (stereo not drawn)	-24.0	4.3	6.8	67.5*	13.7	9.6	11.7*
COc1ccc(-c2coc3c(C(=O)NCc4ccc(F)c(F)c4)cccc23)c(C)c1	nt	41.1	2.2	3.6	nt	nt	nt
O=S(=O)(Nc1nc2ccc(S(=O)(=O)N3CCCC3)cc2s1)c1ccc(F)cc1	16.8	7.3	2.5	68.5*	16.9	52.4*	20.3*
O=C1NC(=S)N(C(=O)c2ccc(F)cc2)/C1=C/c1ccccc1	12.7	16.9	9.6	36.5*	14.0	65.4*	24.2*
